Experimental data: ChEMBL document CHEMBL4184277, “Substitution of terminal amide with 1H-1,2,3-triazole: Identification of unexpected class of potent antibacterial agents” (2018)
≈ marks a conversion by molar mass, not a printed value. Calls of active or inactive are those of the source. The calls are words filed in the database; no cut-off is given here.

What was measured:
Bacillus subtilis = test: Antibacterial activity against Bacillus subtilis ATCC 9372 after 24 hrs by broth microdilution method; type: functional; conditions: ATCC 9372, 24 h
Outline: (§1)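 Broth microdilution run to the standard NCCLS-recommended procedure, applied to all newly synthesized compounds, with a panel that included four Gram-positive strains.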

Klebsiella pneumoniae = test: Antibacterial activity against Klebsiella pneumoniae ATCC 700603 after 24 hrs by broth microdilution method; type: functional; conditions: Klebsiella pneumoniae, 700603, 24 h; outline: as §1
Staphylococcus aureus [1] = test: Antibacterial activity against penicillin-resistant Staphylococcus aureus after 24 hrs by broth microdilution method; type: functional
Escherichia coli = test: Antibacterial activity against Escherichia coli ATCC 25922 after 24 hrs by broth microdilution method; type: functional; conditions: ATCC 25922, 24 h; outline: as §1
Staphylococcus aureus [2] = test: Antibacterial activity against Staphylococcus aureus ATCC 25923 after 24 hrs by broth microdilution method; type: functional; conditions: ATCC 25923, 24 h; outline: as §1
Staphylococcus aureus [3] = test: Antibacterial activity against methicillin-resistant Staphylococcus aureus ATCC 43300 after 24 hrs by broth microdilution method; type: functional; conditions: ATCC 43300, 24 h
[4] = target: T1, Cell division protein FtsZ (Bacillus subtilis) (UniProt A5Z1V5); test: Inhibition of FtsZ in Bacillus subtilis ATCC 9372 assessed as filamentation
T1 sequence (whole entry): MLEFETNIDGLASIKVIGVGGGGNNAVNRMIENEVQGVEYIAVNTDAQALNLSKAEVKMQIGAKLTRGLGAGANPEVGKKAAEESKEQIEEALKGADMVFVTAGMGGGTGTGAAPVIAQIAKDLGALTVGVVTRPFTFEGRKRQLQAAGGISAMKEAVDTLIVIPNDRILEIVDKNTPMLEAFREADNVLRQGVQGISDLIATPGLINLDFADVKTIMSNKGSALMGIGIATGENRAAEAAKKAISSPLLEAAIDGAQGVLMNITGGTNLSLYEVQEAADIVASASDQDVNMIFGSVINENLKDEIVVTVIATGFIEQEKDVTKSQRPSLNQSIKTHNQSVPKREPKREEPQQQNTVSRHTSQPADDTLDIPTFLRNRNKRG

[5] = target: T2, Cell division protein FtsZ (Staphylococcus aureus) (UniProt P0A031); test: Inhibition of FtsZ in Staphylococcus aureus assessed as ballooning
T2 sequence (whole entry): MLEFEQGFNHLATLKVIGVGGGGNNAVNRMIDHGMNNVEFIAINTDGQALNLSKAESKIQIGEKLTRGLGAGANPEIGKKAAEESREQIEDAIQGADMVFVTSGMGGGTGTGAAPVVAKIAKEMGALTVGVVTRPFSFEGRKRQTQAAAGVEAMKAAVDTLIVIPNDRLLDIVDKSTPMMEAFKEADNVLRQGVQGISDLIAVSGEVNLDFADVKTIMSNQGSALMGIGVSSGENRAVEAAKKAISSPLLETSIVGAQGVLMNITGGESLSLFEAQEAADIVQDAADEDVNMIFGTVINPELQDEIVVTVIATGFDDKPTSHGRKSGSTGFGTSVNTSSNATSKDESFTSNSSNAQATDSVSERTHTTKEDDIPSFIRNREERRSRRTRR

SMILES	MIC (Bacillus subtilis)	MIC (Klebsiella pneumoniae)	MIC (Staphylococcus aureus [1])	MIC (Escherichia coli)	MIC (Staphylococcus aureus [2])	MIC (Staphylococcus aureus [3])	inhibition [4]	inhibition [5]
Fc1ccc(OCCCCOc2ccc(Cl)cc2)c(F)c1-c1c[nH]nn1	> 64 µg/mL	> 64 µg/mL	> 64 µg/mL	> 64 µg/mL	> 64 µg/mL	> 64 µg/mL	–	–
CCCCC(CC)COc1ccc(F)c(C(N)=O)c1F (centres undefined)	2 µg/mL (≈ 7.01 µM)	4 µg/mL (≈ 14 µM)	8 µg/mL (≈ 28 µM)	> 64 µg/mL	4 µg/mL (≈ 14 µM)	2 to 4 µg/mL (≈ 7.01 to 14 µM)	–	–
Fc1ccc(OCc2cccc(Cl)c2)c(F)c1-c1c[nH]nn1	16 µg/mL (≈ 49.7 µM)	> 64 µg/mL	16 µg/mL (≈ 49.7 µM)	> 64 µg/mL	16 µg/mL (≈ 49.7 µM)	8 µg/mL (≈ 24.9 µM)	–	–
Clc1cccc(COc2cccc(-c3c[nH]nn3)c2)c1	16 µg/mL (≈ 56 µM)	16 µg/mL (≈ 56 µM)	32 µg/mL (≈ 112 µM)	> 64 µg/mL	16 µg/mL (≈ 56 µM)	16 µg/mL (≈ 56 µM)	–	–
Clc1ccc(COc2cccc(-c3c[nH]nn3)c2)cc1	> 64 µg/mL	> 64 µg/mL	> 64 µg/mL	> 64 µg/mL	> 64 µg/mL	> 64 µg/mL	–	–
CCCCC(CC)COc1ccc(-c2c[nH]nn2)cc1 (centres undefined)	2 µg/mL (≈ 7.32 µM)	4 µg/mL (≈ 14.6 µM)	4 µg/mL (≈ 14.6 µM)	> 64 µg/mL	4 µg/mL (≈ 14.6 µM)	4 µg/mL (≈ 14.6 µM)	inactive	Active
Clc1ccc(COc2cccc(Cn3cncn3)c2)cc1	> 64 µg/mL	64 µg/mL (≈ 214 µM)	> 64 µg/mL	> 64 µg/mL	> 64 µg/mL	> 64 µg/mL	–	–
CCOc1cccc(-c2c[nH]nn2)c1	> 64 µg/mL	> 64 µg/mL	> 64 µg/mL	> 64 µg/mL	> 64 µg/mL	> 64 µg/mL	–	–
Clc1cccc(COc2cccc(Cn3cncn3)c2)c1	> 64 µg/mL	64 µg/mL (≈ 214 µM)	> 64 µg/mL	> 64 µg/mL	> 64 µg/mL	> 64 µg/mL	–	–
NC(=O)c1c(F)ccc(OCC2COc3ccc(Cl)cc3O2)c1F (centres undefined)	–	–	–	–	–	0.5 µg/mL (≈ 1.41 µM)	–	–
CCCCC(CC)COc1ccc(F)c(-c2c[nH]nn2)c1F (racemic)	4 µg/mL (≈ 12.9 µM)	8 µg/mL (≈ 25.9 µM)	8 µg/mL (≈ 25.9 µM)	> 64 µg/mL	8 µg/mL (≈ 25.9 µM)	4 µg/mL (≈ 12.9 µM)	–	–
O=[N+]([O-])c1ccc(COc2cccc(Cn3cncn3)c2)cc1	> 64 µg/mL	> 64 µg/mL	> 64 µg/mL	> 64 µg/mL	> 64 µg/mL	> 64 µg/mL	–	–
Fc1ccc(OCc2nc3cc(Cl)cnc3s2)c(F)c1-c1c[nH]nn1	> 64 µg/mL	> 64 µg/mL	> 64 µg/mL	> 64 µg/mL	> 64 µg/mL	> 64 µg/mL	–	–
Clc1ccc(OCCCCOc2cccc(-c3c[nH]nn3)c2)cc1	> 64 µg/mL	> 64 µg/mL	> 64 µg/mL	> 64 µg/mL	> 64 µg/mL	> 64 µg/mL	–	–
Cc1cccc(COc2cccc(-c3c[nH]nn3)c2)c1	32 µg/mL (≈ 121 µM)	32 µg/mL (≈ 121 µM)	32 µg/mL (≈ 121 µM)	> 64 µg/mL	32 µg/mL (≈ 121 µM)	16 µg/mL (≈ 60.3 µM)	–	–
CCCCC(CC)COc1cccc(Cn2cncn2)c1 (racemic)	16 µg/mL (≈ 55.7 µM)	16 µg/mL (≈ 55.7 µM)	32 µg/mL (≈ 111 µM)	> 64 µg/mL	16 µg/mL (≈ 55.7 µM)	32 µg/mL (≈ 111 µM)	inactive	Active
CCCCC(CC)COc1cccc(-c2cnnn2C)c1 (centres undefined)	64 µg/mL (≈ 223 µM)	16 µg/mL (≈ 55.7 µM)	> 64 µg/mL	> 64 µg/mL	64 µg/mL (≈ 223 µM)	> 64 µg/mL	–	–
CCCCC(CC)COc1cccc(C(N)=O)c1 (racemic)	16 µg/mL (≈ 64.2 µM)	8 µg/mL (≈ 32.1 µM)	16 µg/mL (≈ 64.2 µM)	> 64 µg/mL	16 µg/mL (≈ 64.2 µM)	16 µg/mL (≈ 64.2 µM)	–	–
CCCCC(CC)COc1cccc(Cn2cnnn2)c1 (racemic)	> 64 µg/mL	8 µg/mL (≈ 27.7 µM)	> 64 µg/mL	> 64 µg/mL	> 64 µg/mL	> 64 µg/mL	–	–
Cc1ccc(COc2ccc(F)c(-c3c[nH]nn3)c2F)cc1	32 µg/mL (≈ 106 µM)	> 64 µg/mL	32 µg/mL (≈ 106 µM)	> 64 µg/mL	32 µg/mL (≈ 106 µM)	16 µg/mL (≈ 53.1 µM)	–	–
